Results on 28 molecules are retold here after ChEMBL document CHEMBL5244249, “Discovery of tofacitinib derivatives as orally active antitumor agents based on the scaffold hybridization strategy” (Eur J Med Chem, 2020).

Series [1] is described as follows: Cytotoxicity against human GES1 cells assessed as inhibition of cell growth incubated for 72 hrs by MTT assay. Type of series: toxicity, cell-based. In general terms: Tetrazolium dyes change colour on reduction, which living cells bring about.
The test system of a further series is BGC-823. As to the kind of experiment: Antiproliferative activity against human BGC-823 cells assessed as inhibition of cell growth incubated for 72 hrs by MTT assay. It is filed as functional, cell-based. As to conditions: BGC-823, 72 h. The method in brief: (§1)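 Antiproliferative screen in gastric cancer lines MGC-803, HGC-27 and BGC-823 by MTT assay; IC50 reported as mean ± SD.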

In the next series the test system is HGC-27. As to the kind of experiment: Antiproliferative activity against human HGC-27 cells assessed as inhibition of cell growth incubated for 72 hrs by MTT assay. It is filed as functional, cell-based. As to conditions: HGC-27, 72 h. The method in brief:
as §1

In a further series the test system is MGC-803. Briefly: Antiproliferative activity against human MGC-803 cells assessed as inhibition of cell growth incubated for 72 hrs by MTT assay. It is filed as functional, cell-based. Conditions: MGC-803, 72 h. In a few lines: as §1
For another series, the system named is NCI-H1975. Briefly: Antiproliferative activity against human NCI-H1975 cells assessed as inhibition of cell growth incubated for 72 hrs by MTT assay. It is filed as functional, cell-based. As to conditions: NCI-H1975, 72 h.
A further series concerns PC-9. Briefly: Antiproliferative activity against human PC-9 cells assessed as inhibition of cell growth incubated for 72 hrs by MTT assay. Conditions: PC-9, 72 h. Type of series: functional, cell-based.
For a further series, the system named is MCF7. Briefly: Antiproliferative activity against human MCF7 cells assessed as inhibition of cell growth incubated for 72 hrs by MTT assay. Conditions: MCF7, 72 h. Type of series: functional, cell-based.

pIC50: −log10 of the molar value.

In the case of `Cc1cc(N2CC[C@@H](C)[C@@H](N(C)c3ncnc4[nH]ccc34)C2)n2nc(SCc3ccc(Br)cc3)nc2n1`, the concentration for half-maximal inhibition (IC50) at 72 h in series [1] was found to be 55.6 µM. The negative logarithm of the IC50 (pIC50) in the series with BGC-823 is 4.55; in the series with HGC-27, 4.71; with MGC-803, 5.40.
Consider `O=c1[nH]cc(F)c(=O)[nH]1` [FLUOROURACIL], for which the negative-log IC50 (pIC50) in the series on NCI-H1975 is 5.57; with PC-9, 5.49; with MCF7, 5.32; with BGC-823, 5.23; in the series on HGC-27, 5.24; in the series with MGC-803 it was 5.42. In addition, the IC50 at 72 h in series [1] worked out at 2.37 µM.
Take `CCCSc1nc2nc(C)cc(N3CC[C@@H](C)[C@@H](N(C)c4ncnc5[nH]ccc45)C3)n2n1`: the IC50 at 72 h in series [1] is 67.1 µM. For the same molecule, the negative-log IC50 (pIC50) with BGC-823 is 4.29; in the series on HGC-27, 4.68; with MGC-803 it was 4.81.
Consider `C=CCSc1nc2nc(C)cc(N3CC[C@@H](C)[C@@H](N(C)c4ncnc5[nH]ccc45)C3)n2n1`, for which the IC50 at 72 h in series [1] is more than 100 µM. For the same molecule, the pIC50 in the series on BGC-823 is 4.39; in the series on HGC-27, 4.45; with MGC-803, 4.49.
Consider `Cc1cc(N2CC[C@@H](C)[C@@H](N(C)c3ncnc4[nH]ccc34)C2)n2nc(SCc3ccccc3Br)nc2n1`, for which the IC50 at 72 h in series [1] was more than 100 µM. The results for the negative-log IC50 (pIC50) in the series on BGC-823, in the series with HGC-27 and in the series on MGC-803 were 4.09, 4.67 and 4.57, respectively.
On the same counts, the results for `Cc1cc(N2CC[C@@H](C)[C@@H](N(C)c3ncnc4[nH]ccc34)C2)n2nc(SCCCc3ccccc3)nc2n1` are more than 100 µM, less than 4.00, less than 4.00 and less than 4.00.
Take `Cc1cc(N2CC[C@@H](C)[C@@H](N(C)c3ncnc4[nH]ccc34)C2)n2nc(SCc3ccc(Cl)cc3)nc2n1`: the IC50 at 72 h in series [1] is more than 100 µM. The pIC50 is 4.58 in the series on BGC-823, 4.74 in the series with HGC-27 and 4.79 in the series on MGC-803.
Turning to `C[C@@H]1CCN(C(=O)CC#N)C[C@@H]1N(C)c1ncnc2[nH]ccc12` [TOFACITINIB], the pIC50 in the series with NCI-H1975, in the series with PC-9, with MCF7 and in the series with MGC-803 was less than 4.00 each time.
Consider `Cc1cc(N2CC[C@@H](C)[C@@H](N(C)c3ncnc4[nH]ccc34)C2)n2nc(SCc3ccc(F)c(Cl)c3)nc2n1`, for which the half-maximal inhibitory concentration (IC50) at 72 h in series [1] is more than 100 µM. Moreover, the values for the negative logarithm of the IC50 (pIC50) with BGC-823, in the series on HGC-27 and in the series on MGC-803 were 4.00, less than 4.00 and 4.28, respectively.
On the same counts, the results for `Cc1cc(N2CC[C@@H](C)[C@@H](N(C)c3ncnc4[nH]ccc34)C2)n2nc(SCc3ccc([N+](=O)[O-])cc3)nc2n1` are 36.6 µM, 4.22, 4.53 and 4.57.
On the same counts, the results for `C[C@@H]1CCN(c2cc(-c3ccccc3)nc3ncnn23)C[C@@H]1N(C)c1ncnc2[nH]ccc12` are more than 100 µM, less than 4.00, less than 4.00 and 4.07.
`Cc1cc(N2CC[C@@H](C)[C@@H](N(C)c3ncnc4[nH]ccc34)C2)n2ncnc2n1`: the negative logarithm of the IC50 (pIC50) with NCI-H1975 was 4.65; in the series with PC-9, 4.68; with MCF7, 4.47; with BGC-823, 4.17; with HGC-27, 4.95; with MGC-803, 5.36. In addition, in series [1], the 50% inhibitory concentration (IC50) at 72 h turned out to be 57.9 µM.
For `Cc1cc(N2CC[C@@H](C)[C@@H](N(C)c3ncnc4[nH]ccc34)C2)n2nc(SCC3CCCCC3)nc2n1`, the IC50 at 72 h in series [1] amounted to 98.2 µM. For the same molecule, the figures for the pIC50 in the series on BGC-823, in the series on HGC-27 and in the series with MGC-803 were 4.79, 4.94 and 5.04, respectively.
Take `Cc1cc(N2CC[C@@H](C)[C@@H](N(C)c3ncnc4[nH]ccc34)C2)n2nc(SCc3cc(Cl)ccc3Cl)nc2n1`: the IC50 at 72 h in series [1] was 87.5 µM. Also, the pIC50 with BGC-823 was 4.72; in the series with HGC-27, 4.72; in the series on MGC-803 it was 5.01.
With `C[C@@H]1CCN(c2c3c(nc4ncnn24)CCC3)C[C@@H]1N(C)c1ncnc2[nH]ccc12`, the concentration for half-maximal inhibition (IC50) at 72 h in series [1] is more than 100 µM. Also, the pIC50 in the series with BGC-823 is less than 4.00; with HGC-27, 4.30; in the series on MGC-803, 4.25.
In the case of `Cc1cc(N2CC[C@@H](C)[C@@H](N(C)c3ncnc4[nH]ccc34)C2)n2nc(SCc3csc4ccc(Cl)cc34)nc2n1`, the 50% inhibitory concentration (IC50) at 72 h in series [1] was more than 100 µM. Moreover, the pIC50 in the series with BGC-823, in the series on HGC-27 and with MGC-803 was less than 4.00 throughout.
In the case of `Cc1ccc(CSc2nc3nc(C)cc(N4CC[C@@H](C)[C@@H](N(C)c5ncnc6[nH]ccc56)C4)n3n2)cc1`, in series [1], the IC50 at 72 h stood at 82.5 µM. Further, the pIC50 in the series with BGC-823 was 4.16; with HGC-27, 4.82; in the series on MGC-803 it was 5.23.
On to `COc1ccc(CSc2nc3nc(C)cc(N4CC[C@@H](C)[C@@H](N(C)c5ncnc6[nH]ccc56)C4)n3n2)cc1`, for which the IC50 at 72 h in series [1] was more than 100 µM. In addition, the figures for the pIC50 in the series on BGC-823, with HGC-27 and with MGC-803 were 4.16, 4.74 and 4.82, respectively.
Turning to `Cc1cc(N2CC[C@@H](C)[C@@H](N(C)c3ncnc4[nH]ccc34)C2)n2nc(SCc3ccccc3)nc2n1`, the half-maximal inhibitory concentration (IC50) at 72 h in series [1] turned out to be 67.2 µM. In addition, the pIC50 was 4.84 in the series with BGC-823, 4.86 in the series with HGC-27 and 5.23 in the series on MGC-803.
On the same counts, the results for `Cc1cc(N2CC[C@@H](C)[C@@H](N(C)c3ncnc4[nH]ccc34)C2)n2nc(SCCc3ccccc3)nc2n1` are 66.2 µM, 4.55, 4.93 and 5.21.
As to `Cc1cc(N2CC[C@@H](C)[C@@H](N(C)c3ncnc4[nH]ccc34)C2)n2nc(SCc3ccc(F)cc3)nc2n1`, the 50% inhibitory concentration (IC50) at 72 h in series [1] was found to be 12.3 µM. For the same molecule, the negative logarithm of the IC50 (pIC50) with BGC-823 was 4.35; with HGC-27, 4.59; with MGC-803, 4.93.
`Cc1cc(N2CC[C@@H](C)[C@@H](N(C)c3ncnc4[nH]ccc34)C2)n2nc(SCc3nc4ccccc4[nH]3)nc2n1`: the 50% inhibitory concentration (IC50) at 72 h in series [1] is 40.2 µM. Besides, the pIC50 in the series with BGC-823 is less than 4.00; in the series on HGC-27, less than 4.00; in the series with MGC-803 it was 4.67.
As for `Cc1nc2nc(SCc3ccc(Cl)cc3)nn2c(N2CC[C@@H](C)[C@@H](N(C)c3ncnc4[nH]ccc34)C2)c1C`, in series [1], the IC50 at 72 h stood at 99.2 µM. Moreover, the negative logarithm of the IC50 (pIC50) is less than 4.00 in the series with BGC-823, less than 4.00 in the series with HGC-27 and 4.04 in the series on MGC-803.
For `Cc1cc(N2CC[C@@H](C)[C@@H](N(C)c3ncnc4[nH]ccc34)C2)n2nc(SCC3CC3)nc2n1`, in series [1], the IC50 at 72 h was 27.9 µM. The negative-log IC50 (pIC50) in the series on BGC-823 is 4.44; in the series with HGC-27, 4.67; with MGC-803, 5.02.
On the same counts, the results for `C#CCSc1nc2nc(C)cc(N3CC[C@@H](C)[C@@H](N(C)c4ncnc5[nH]ccc45)C3)n2n1` are more than 100 µM, 4.21, 4.45 and 4.74.
Taken in the same sequence, the figures for `CCCCCc1c(C)nc2nc(SCc3ccc(Cl)cc3)nn2c1N1CC[C@@H](C)[C@@H](N(C)c2ncnc3[nH]ccc23)C1` were more than 100 µM, 4.49, less than 4.00 and less than 4.00.
On the same counts, the results for `CCc1cc(N2CC[C@@H](C)[C@@H](N(C)c3ncnc4[nH]ccc34)C2)n2ncnc2n1` are more than 100 µM, 4.08, less than 4.00 and 4.10.
In the case of `Cc1cc(N2CC[C@@H](C)[C@@H](N(C)c3ncnc4[nH]ccc34)C2)n2nc(SCc3cc(=O)oc4c3ccc3ccccc34)nc2n1`, the 50% inhibitory concentration (IC50) at 72 h in series [1] is more than 100 µM. Further, the pIC50 with BGC-823, with HGC-27 and in the series on MGC-803 was less than 4.00 each time.

Usually IC50 stands for the point on the concentration scale where inhibition reaches its midpoint. As a reminder, the pIC50 is the IC50 on a negative log10 scale, so that one unit is a factor of ten.
